Reference: ChEMBL document CHEMBL4152364, “Structure-activity relationship of novel (benzoylaminophenoxy)phenol derivatives as anti-prostate cancer agents” (Bioorg Med Chem, 2018)
Activity calls are given as the source filed them. The rule behind the calls is not given here.

How the values were obtained:
[1] = target: T1, Androgen receptor (Mus musculus) (UniProt P19091); assay: Agonist activity at AR in mouse SC3 cells assessed as effect on cell proliferation after 3 days by CCK8 assay; assay type: cell-based
T1 sequence (whole entry): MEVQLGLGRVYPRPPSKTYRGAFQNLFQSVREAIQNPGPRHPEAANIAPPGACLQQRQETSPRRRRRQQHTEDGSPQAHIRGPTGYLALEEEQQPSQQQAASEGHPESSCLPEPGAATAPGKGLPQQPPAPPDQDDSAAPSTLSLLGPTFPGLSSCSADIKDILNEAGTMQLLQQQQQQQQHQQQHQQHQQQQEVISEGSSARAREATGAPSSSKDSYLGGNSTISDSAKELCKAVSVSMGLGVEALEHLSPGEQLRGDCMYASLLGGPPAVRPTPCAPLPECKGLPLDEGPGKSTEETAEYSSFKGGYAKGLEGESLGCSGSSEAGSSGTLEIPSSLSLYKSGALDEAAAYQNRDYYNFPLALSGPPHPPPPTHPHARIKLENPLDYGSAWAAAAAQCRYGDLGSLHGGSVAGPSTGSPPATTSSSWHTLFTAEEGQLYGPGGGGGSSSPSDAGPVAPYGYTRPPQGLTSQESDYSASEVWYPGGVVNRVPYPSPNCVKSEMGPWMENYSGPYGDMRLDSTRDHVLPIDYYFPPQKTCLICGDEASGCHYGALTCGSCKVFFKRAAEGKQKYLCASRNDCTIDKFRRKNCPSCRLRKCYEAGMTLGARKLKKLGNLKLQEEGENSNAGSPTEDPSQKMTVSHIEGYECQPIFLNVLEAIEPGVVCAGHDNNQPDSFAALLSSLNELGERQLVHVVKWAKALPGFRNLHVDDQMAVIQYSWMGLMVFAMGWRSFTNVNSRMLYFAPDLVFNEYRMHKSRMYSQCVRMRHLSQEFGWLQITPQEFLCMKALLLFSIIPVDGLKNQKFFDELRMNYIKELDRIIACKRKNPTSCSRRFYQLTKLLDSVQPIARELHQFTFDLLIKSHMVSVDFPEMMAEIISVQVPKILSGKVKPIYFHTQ
Outline: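 SC-3 cells diluted to 20,000 cells/mL in MEM α with 2% charcoal-stripped FBS, seeded and held 24 h, then given serial dilutions of compound alone (DMSO as dilution control). Incubated 3 days at 37°C, 5% CO2. WST-8 (Cell Counting Kit-8) added for 2 h, absorbance read at 450 nm.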

[2] = target: T1, Androgen receptor (Mus musculus); assay: Antagonist activity at AR in mouse SC3 cells assessed as inhibition of DHT-induced cell proliferation up to 10 uM after 3 days by CCK8 assay; assay type: cell-based
Outline: (§1)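 SC-3 cells diluted to 20,000 cells/mL in MEM α with 2% charcoal-stripped FBS, seeded and held 24 h, then given compound or DMSO with 1 nM DHT for 3 days at 37°C, 5% CO2. Read-out: WST-8 (CCK-8) for 2 h, absorbance at 450 nm. Compounds screened first at 10 µM. IC50 measured over 0.01–10 µM when inhibition exceeded 50%, taken as the level halving DHT-induced growth versus control. Triplicate or more.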

[3] = target: T1, Androgen receptor (Mus musculus); assay: Antagonist activity at AR in mouse SC3 cells assessed as inhibition of DHT-induced cell proliferation at 10 uM after 3 days by CCK8 assay relative to control; assay type: cell-based; outline: as §1
PC-3 = assay: Antiproliferative activity against human PC3 cells assessed as inhibition of cell proliferation after 3 days in presence of DHT by WST8 assay; assay type: functional, cell-based
Outline: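 PC-3 cells kept in RPMI-1640 with 10% FBS, then diluted to 20,000 cells/mL in RPMI-1640 with 10% charcoal-stripped FBS. Seeded and held 24 h, then given serial dilutions of compound or DMSO with 1 nM DHT for 3 days. WST-8 added for 2 h, absorbance at 450 nm. Viability normalized to vehicle-treated cells as 1.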

[4] = Antagonist activity at AR in mouse SC3 cells assessed as inhibition of DHT-induced cell proliferation after 3 days by CCK8 assay

Row | Structure (SMILES) | Activity [1] | inhibition [2] | inhibition [3] | inhibition (PC-3) | IC50 [4]
1 | COc1cccc(C(=O)N(C)c2cccc(Oc3ccc(O)cc3)c2)c1 | inactive | inactive |  |  | 
2 | CN(C)c1ccccc1C(=O)Nc1cccc(Oc2ccc(O)cc2)c1 | inactive |  | > 50% |  | 
3 | COc1cccc(C(=O)Nc2cc(Cl)c(Oc3ccc(O)cc3)c(Cl)c2)c1 | inactive |  | > 50% | Dose-dependent effect | 
4 | COc1ccccc1C(=O)Nc1ccc(C)c(Oc2ccc(O)cc2)c1 | inactive |  | > 50% |  | 
5 | COc1cccc(C(=O)Nc2ccc(Oc3ccc(O)cc3)cc2O)c1 | inactive | inactive |  |  | 
6 | CN(C)c1ccccc1C(=O)Nc1cccc(Oc2cccc(O)c2)c1 | inactive | inactive |  |  | 
7 | CN(C)c1ccc(C(=O)Nc2cccc(Oc3ccc(O)cc3)c2)cc1 | inactive |  | > 50% |  | 
8 | COc1ccc(C(=O)N(C)c2cccc(Oc3ccc(O)cc3)c2)cc1 | inactive | inactive |  |  | 
9 | CN(C)c1cccc(C(=O)Nc2ccc(Oc3cccc(O)c3)cc2)c1 | inactive | inactive |  |  | 
10 | COc1cccc(C(=O)Nc2ccc(Oc3ccc(O)cc3)c(F)c2F)c1 | inactive |  | > 50% | Dose-dependent effect | 
11 | COc1cccc(C(=O)Nc2cccc(Oc3ccc(O)cc3)c2)c1 | inactive | inactive |  |  | 
12 | COc1cccc(C(=O)Nc2ccc(Oc3ccc(O)cc3)c(C(F)(F)F)c2)c1 | inactive |  | > 50% |  | 
13 | CN(C)c1cccc(C(=O)Nc2cccc(Oc3ccc(O)cc3)c2)c1 | inactive | inactive |  |  | 
14 | COc1cccc(C(=O)Nc2ccc(Oc3ccc(O)cc3)c(F)c2)c1 | inactive |  | > 50% | Dose-dependent effect | 
15 | COc1ccccc1C(=O)Nc1cccc(Oc2cccc(O)c2)c1 | inactive | inactive |  |  | 
16 | CN(C)c1ccccc1C(=O)Nc1ccc(Oc2cccc(O)c2)cc1 | inactive | inactive |  |  | 
17 | COc1ccc(C(=O)Nc2cc(Oc3ccc(O)cc3)ccc2C)cc1 | inactive |  |  |  | 
18 | COc1cccc(C(=O)Nc2ccc(Oc3ccc(O)cc3)cc2OC)c1 | inactive |  | > 50% |  | 
19 | COc1cccc(C(=O)Nc2ccc(Oc3cccc(O)c3)cc2)c1 | inactive |  |  |  | 
20 | COc1cccc(C(=O)Nc2ccc(Oc3ccc(O)cc3)c(C#N)c2)c1 | inactive | inactive |  |  | 

Row | Structure (SMILES) | Activity [1] | inhibition [2] | inhibition [3] | inhibition (PC-3) | IC50 [4]
21 | COc1ccc(C(=O)Nc2cccc(Oc3ccc(O)cc3)c2)cc1 | inactive |  |  |  | 
22 | COc1ccc(C(=O)Nc2cccc(Oc3ccc(O)cc3)c2C)cc1 | inactive |  |  |  | 
23 | COc1cccc(C(=O)N(C)c2ccc(Oc3ccc(O)cc3)c(C)c2)c1 | inactive |  | > 50% |  | 
24 | COc1cccc(C(=O)Nc2ccc(Oc3ccc(O)cc3)c(Cl)c2)c1 | inactive |  | > 50% | Dose-dependent effect | 
25 | COc1cccc(C(=O)Nc2cc(F)c(Oc3ccc(O)cc3)c(F)c2)c1 | inactive |  | > 50% | Dose-dependent effect | 
26 | COc1cccc(C(=O)Nc2ccc(Oc3ccc(O)cc3)c(Br)c2)c1 | inactive |  | > 50% |  | 
27 | CN(C)c1ccc(C(=O)Nc2ccc(Oc3cccc(O)c3)cc2)cc1 | inactive |  | > 50% |  | 
28 | COc1cccc(C(=O)Nc2ccc(Oc3ccc(O)cc3)c(C)c2)c1 |  |  | > 50% | Dose-dependent effect | 750 nM
29 | COc1ccccc1C(=O)Nc1cccc(Oc2ccc(O)cc2)c1 | inactive |  |  |  | 
30 | COc1ccccc1C(=O)Nc1ccc(Oc2cccc(O)c2)cc1 | inactive | inactive |  |  | 
31 | COc1cccc(C(=O)Nc2cccc(Oc3cccc(O)c3)c2)c1 | inactive |  |  |  | 
32 | COc1ccc(C(=O)Nc2ccc(C)c(Oc3ccc(O)cc3)c2)cc1 | inactive |  |  |  | 
33 | C[C@](O)(CS(=O)(=O)c1ccc(F)cc1)C(=O)Nc1ccc(C#N)c(C(F)(F)F)c1 |  |  |  | inactive | 
34 | CN(C)c1cccc(C(=O)Nc2cccc(Oc3cccc(O)c3)c2)c1 | inactive |  |  |  | 
35 | COc1cccc(C(=O)Nc2ccc(Oc3ccc(O)cc3)cc2Cl)c1 | inactive |  | > 50% |  | 
36 | COc1cccc(C(=O)Nc2ccc(Oc3ccc(O)cc3)cc2C)c1 | inactive |  | > 50% |  | 
37 | COc1cccc(C(=O)Nc2ccc(Oc3ccc(O)cc3)cc2F)c1 | inactive |  | > 50% | Dose-dependent effect | 
38 | COc1ccc(C(=O)Nc2cccc(Oc3cccc(O)c3)c2)cc1 | inactive |  |  |  | 
39 | COc1ccc(C(=O)Nc2ccc(Oc3cccc(O)c3)cc2)cc1 | inactive | inactive |  |  | 
